Test results reported in ChEMBL document CHEMBL2046393, “Enantiomeric derivatives of tokinolide B: absolute configuration and biological properties” (J Nat Prod, 2012).

Columns and labels:
Assay type in all cases: functional, cell-based
K562 = experiment: Cytotoxicity against human K562 cells assessed as growth inhibition after 48 hrs by SRB assay; details: K562, 48 h
Procedure, shortened: (§1)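 Cell lines from NCI, grown in RPMI-1640 with 10% FBS and antibiotics at 37 °C, 5% CO2. Seeding: HCT-15 10 × 10^4 cell/well, K562 5 × 10^4 cell/mL, SKLU-1 7500 cell/mL. After 24 h, compound added for 48 h. Cells fixed in cold TCA (60 min, 4 °C), stained with 0.4% SRB, dye extracted in Tris base, OD read at 515 nm. IC50 from linear regression; means ± SEM, three replicates.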

HCT-15 = experiment: Cytotoxicity against human HCT15 cells assessed as growth inhibition after 48 hrs by SRB assay; details: HCT-15, 48 h; procedure, shortened: as §1
SK-LU-1 = experiment: Cytotoxicity against human SKLU1 cells assessed as growth inhibition after 48 hrs by SRB assay; details: SK-LU-1, 48 h; procedure, shortened: as §1

Structure (SMILES) | IC50 (K562) [µM] | IC50 (HCT-15) [µM] | IC50 (SK-LU-1) [µM]
CCCC[C@]12O[C@@]34CCCC=C3C(=O)O[C@]43[C@@H](CCC)[C@@H]4C=C(C(=O)N1[C@H](C)c1ccccc1)[C@@]32CC4 | 5.7 | 5.4 | 4.1
CCCC[C@@]12O[C@]34CCCC=C3C(=O)O[C@@]43[C@H](CCC)[C@H]4C=C(C(=O)N1[C@H](C)c1ccccc1)[C@]32CC4 | 21.7 | 8.5 | 5.9
CCCC[C@@]12O[C@]34CCCC=C3C(=O)O[C@@]43[C@H](CCC)[C@@H]4C=C(C(=O)N1[C@@H](C)c1ccccc1)[C@]32CC4 | 13.9 | 7.5 | 4.9
CCCC[C@]12O[C@@]34CCCC=C3C(=O)O[C@]43[C@@H](CCC)[C@H]4C=C(C(=O)N1[C@@H](C)c1ccccc1)[C@@]32CC4 | 5.2 | 5.2 | 4.3
CCC/C=C1\OC(=O)C2=C[C@H]3CCC21[C@]1(OC(=O)C2=C1CCC=C2)[C@@H]3CCC (mixture of isomers) | 26.6 | 10.5 | 7.1
CCC/C=C1\OC(=O)C2=C1CC[C@H]1[C@@H]2[C@@]2(OC(=O)C3=C2CCC=C3)[C@H]1CCC (racemic) | 46.1 | 44.8 | 13.2
C=C1C(=O)O[C@@H]2C[C@@H](C)[C@@H]3C=CC(=O)[C@@]3(C)[C@@H](O)[C@H]12 [HELENALIN] | 0.28 | 0.29 | 0.21
